Data set [1] deals with Staphylococcus aureus. Briefly: Antivirulence activity against Staphylococcus aureus NCTC 8325 in sheep RBC assessed as inhibition of hemolysis in blood agar plate at 100 uM by measuring hemolysin level after overnight incubation by serial dilution agar plate assay.
Data set [2] deals with T1, ATP-dependent Clp protease proteolytic subunit (Staphylococcus aureus (strain NCTC 8325)) (UniProt Q2G036).
T1 sequence (whole entry): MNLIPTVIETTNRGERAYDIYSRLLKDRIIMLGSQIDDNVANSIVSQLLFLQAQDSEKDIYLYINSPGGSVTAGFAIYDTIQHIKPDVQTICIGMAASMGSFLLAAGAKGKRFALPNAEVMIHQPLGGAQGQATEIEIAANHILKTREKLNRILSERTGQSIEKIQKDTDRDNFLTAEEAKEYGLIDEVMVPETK
Put plainly: Inhibition of recombinant Staphylococcus aureus NCTC 8325 peptidase activity of clpP expressed in Escherichia coli BL21 at 200 to 800 uM after 10 mins using SLY-AMC as substrate by fluorescence assay. In short, it runs like this: (§1)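 Recombinant S. aureus ClpP (Strep-tag purified from E. coli BL21), 2 µg, preincubated 10 min at room temperature with lactone or DMSO in 50 mM MES, 100 mM KCl, pH 7.0. SLY-AMC added at 0.2 mM final, 2% DMSO final. Fluorescence read at ex 340/em 450 nm. At least triplicates; EC50 from curve fitting.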

In data set [3] the test system is Staphylococcus aureus. Briefly: Antivirulence activity against Staphylococcus aureus NCTC 8325-4 in sheep RBC assessed as inhibition of hemolysis in blood agar plate by measuring hemolysin level after overnight incubation by serial dilution agar plate assay. Format: functional, organism-based. Put shortly: (§2)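 S. aureus NCTC 8325 inoculated onto 5.5 mm card discs on 5% sheep blood agar plates, together with serial dilutions of β-lactone in DMSO, and incubated overnight at 37 °C. Hemolysis zones were measured and normalized to the DMSO control. Compound stocks were kept in DMSO at -20 °C.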

In data set [4] the target is T1, ATP-dependent Clp protease proteolytic subunit (Staphylococcus aureus (strain NCTC 8325)). Briefly: Displacement of U1P from clpP in live Staphylococcus aureus NCTC 8325 cells after 1 hr using rhodamine-azide by SDS PAGE fluorescence analysis.
Data set [5] concerns Staphylococcus aureus. Put plainly: Antivirulence activity against Staphylococcus aureus NCTC 8325-4 in sheep RBC assessed as inhibition of hemolysis in liquid medium by measuring hemolysin level at 100 uM after overnight incubation by spent culture supernatant assay relative to control.
Data set [6] addresses T1, ATP-dependent Clp protease proteolytic subunit (Staphylococcus aureus (strain NCTC 8325)). Briefly: Inhibition of recombinant Staphylococcus aureus NCTC 8325 peptidase activity of clpP expressed in Escherichia coli BL21 at 10 to 40 uM after 10 mins using SLY-AMC as substrate by fluorescence assay. Put shortly:
as §1

In data set [7] the target is T2, ATP-dependent Clp protease proteolytic subunit (Staphylococcus aureus (strain NCTC 8325), UniProt Q2G036).
T2 sequence (Q2G036 whole entry): T1 sequence (whole entry)
Put plainly: Inhibition of recombinant Staphylococcus aureus NCTC 8325 peptidase activity of clpP expressed in Escherichia coli BL21 after 10 mins using SLY-AMC as substrate by fluorescence assay. In short, it runs like this:
as §1

For data set [8], the system named is HaCaT. Put plainly: Cytotoxicity against human HaCaT cells assessed as cell viability after 24 hrs by MTT assay. Format: cell-based. In short, it runs like this: (§3)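 MTT read-out after 24 h exposure. NIH3T3 grown in DMEM (4 mM glutamine) + 10% FCS and plated at 1.5×10^3/well; HaCat grown in calcium-free DMEM (2 mM glutamine) + 10% dialyzed FCS and plated at 4.5×10^3/well. Cells cultured 24 h to 30-40% confluence. Lactones diluted 1:100 from DMSO stocks into fresh medium. MTT added for 2 h, formazan dissolved in DMSO, OD 570 nm minus 630 nm.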

The test system of data set [9] is Enterococcus faecalis. Put plainly: Growth inhibition of Enterococcus faecalis OG1RF at 1 mM after 9 hrs. Format: functional. Put shortly: (§4)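 Overnight cultures diluted 1:100 in LB (P. aeruginosa, E. coli) or BHB (S. aureus, S. epidermidis, E. faecalis). 100 µL treated with 1 µL of 100 mM lactone stock or DMSO control. Shaken in 96-well plates for 9 h at 37 °C, then OD600 read. Triplicates.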

Data set [10] concerns NIH3T3. Put plainly: Cytotoxicity against mouse NIH/3T3 cells assessed as cell viability up to 1 mM after 24 hrs by MTT assay. It is filed as cell-based. Conditions: nih3t3, 24 h. Put shortly:
(§5)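 NIH3T3 cells in DMEM (4 mM glutamine) + 10% FCS, plated at 1.5×10^3/well and cultured 24 h to 30-40% confluence. Lactones diluted 1:100 from DMSO stocks into fresh medium; cells exposed 24 h. MTT (5 mg/ml stock) added for 2 h, cells lysed in DMSO, OD at 570 nm with 630 nm background subtraction.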
On the technique in general: Formazan colour is commonly taken as a measure of viable cells.

Data set [11] deals with Staphylococcus aureus. Briefly: Antivirulence activity against Staphylococcus aureus NCTC 8325-4 in sheep RBC assessed as inhibition of hemolysis in agar plate by measuring hemolysin level after overnight incubation by serial dilution agar plate assay. It is filed as functional, organism-based. In short, it runs like this:
as §2

Data set [12] relates to Staphylococcus aureus. Put plainly: Growth inhibition of Staphylococcus aureus NCTC 8325 at 1 mM after 9 hrs. It is filed as functional, organism-based. In short, it runs like this: as §4
For data set [13], the system named is Escherichia coli. Briefly: Growth inhibition of Escherichia coli K-12 at 1 mM after 9 hrs. It is filed as functional, organism-based. Put shortly:
as §4

Data set [14] concerns Staphylococcus epidermidis. Briefly: Growth inhibition of Staphylococcus epidermidis RP62A at 1 mM after 9 hrs. It is filed as functional. Put shortly:
as §4

For data set [15], the system named is Pseudomonas aeruginosa. Briefly: Growth inhibition of Pseudomonas aeruginosa PAO1 at 1 mM after 9 hrs. It is filed as functional, organism-based. In short, it runs like this: as §4
Data set [16] has as its system Staphylococcus aureus. Briefly: Antivirulence activity against Staphylococcus aureus NCTC 8325-4 in sheep RBC assessed as inhibition of hemolysis in liquid medium by measuring hemolysin level after overnight incubation by spent culture supernatant assay.
Data set [17] can be described thus: Cytotoxicity against mouse NIH/3T3 cells assessed as cell viability at 200 to 1000 uM after 24 hrs by MTT assay. Format: cell-based, NIH3T3. The note with it: read-out: Activity. Put shortly:
as §5

The subject of data set [18] is NIH3T3. Briefly: Cytotoxicity against mouse NIH/3T3 cells assessed as cell viability after 24 hrs by MTT assay. Conditions: NIH3T3, 24 h. It is filed as cell-based. Put shortly: as §3

pEC50: −log10 of the molar value. The source made the active and inactive calls. No cut-off for these calls is given here.

As to `C=CCCCCCCCC[C@H]1OC(=O)[C@@H]1CCCCCCCCCNC(=O)OC(C)(C)C` (racemic), the outcome in [1] and in data set [3] was inactive. Moreover, the inhibition entry in [2] was “inactive”.
Regarding `C=CCCCCCCC[C@H]1C(=O)O[C@@H]1CCCCCNC(=O)c1ccc(N(C)C)cc1` (racemic), the outcome in data set [4] was Active. Besides, in data set [5], the inhibition at 100 µM came out at 20%. Also, the inhibition in data set [6] is 70%. For the same compound, in data set [3], the outcome was inactive. Besides, the pEC50 in [7] was 5.27.
In the case of `C=CCCCCCCC[C@H]1C(=O)O[C@@H]1CCc1ccccc1` (racemic), the values for the negative logarithm of the EC50 (pEC50) in data set [8], in [7] and in data set [16] were 4.04, 5.47 and 4.96, respectively. The “growth inhibition (GI)” value in data set [9], in data set [12], in data set [13], in data set [14] and in data set [15] was “inactive” throughout. Further, the Activity result in [10] is on record as “Non-toxic”. The ED50 in [11] is given as 7 nmol. The outcome in data set [4] was Active. The inhibition in data set [6] was determined as 30%. The viability at 24 h, up to 1000 µM in data set [17] was found to be 80%.
Turning to `C=CCCCCCCC[C@H]1C(=O)O[C@@H]1CCCCCCCCCCCNC(=O)OC(C)(C)C` (racemic), the result in [1] and in [3] was inactive. In data set [2], the inhibition entry is “inactive”.
For the compound `C=CCCCCCCC[C@H]1C(=O)O[C@@H]1CCc1cccnc1` (racemic), the pEC50 is 4.12 in data set [8], 4.30 in data set [18], 5.35 in data set [7] and 4.37 in data set [16]. Further, the ED50 in data set [11] is 15 nmol. In [4], the outcome was Active.
Consider `CCCCCCCCCCCC[C@H]1C(=O)O[C@@H]1CCc1ccccc1` (racemic), for which the outcome in data set [1] and in data set [3] was inactive. Also, the inhibition result in data set [2] is “inactive”.

One may read the inhibition as the relative decrease from the control value, in per cent. As a reminder, the pEC50 is −log10 of the EC50, conventionally taken in molar units.

(Values after ChEMBL document CHEMBL1933002, “Development and characterization of improved β-lactone-based anti-virulence drugs targeting ClpP” (Bioorg Med Chem, 2012).)
